Most compounds without a hit are left out; they make up all but 1.5% or so of the library.
NR2E3 ag-1 = NR2E3 (human) agonism | Q9Y5X4 | GST-NR2E3/biotin-RetCOR TR-FRET, 1536-well | inhibition of corepressor binding, % at 4.78 µM | 320,000 tested, 0.12% active;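 active means percent inhibition above the cutoff of mean plus 3 SD of all tested compounds, set per screening campaign, cut at about 20% in these data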;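 further: 0% = DMSO wells and 100% = biotin wells as full block of FRET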
Target sequence (Q9Y5X4 whole entry, looked up): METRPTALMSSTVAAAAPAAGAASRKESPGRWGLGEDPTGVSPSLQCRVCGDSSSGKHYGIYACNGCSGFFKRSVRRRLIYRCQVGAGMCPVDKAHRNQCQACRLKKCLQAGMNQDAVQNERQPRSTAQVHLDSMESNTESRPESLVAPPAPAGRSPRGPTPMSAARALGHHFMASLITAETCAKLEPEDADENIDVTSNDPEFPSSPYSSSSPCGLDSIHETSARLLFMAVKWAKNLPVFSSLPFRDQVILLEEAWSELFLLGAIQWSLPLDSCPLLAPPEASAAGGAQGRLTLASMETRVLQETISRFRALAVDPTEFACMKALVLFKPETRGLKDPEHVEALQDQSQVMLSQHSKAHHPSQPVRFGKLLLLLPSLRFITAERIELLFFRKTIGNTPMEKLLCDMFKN
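Material: NR2E3–RetCOR corepressor complex / Amount: 1.35 nM GST-NR2E3 / Medium: Tris pH 7.5 / Compound: single nominal compound dose of 4.8 µM / Incubation: 5 h at 4 °C / Technique: TR-FRET, Eu(K)-anti-GST donor, streptavidin-D2 acceptor, ex 340, em 617/671 nm / Read-out basis: percent loss of FRET ratio relative to control wells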
PG9 Ab binder = small molecules binding HIV-1 gp120 antibody PG9 | TR-FRET gp120-PG9 antibody binding | inhibition, % at 6.7 µM | 360,000 tested, 0.43% active | AID 624416; in the data active means inhibition above about 8.5%
NR1D1 modulator = modulators of human Rev-erb alpha DNA binding; activity, % at 10 µM; P20393; 370,000 tested, 0.79% active; Rev-erbα–FITC-DNA binding, fluorescence polarization, 90 min;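 active means activity above about 14%, limit read from the data; passing the limit was not always enough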;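 further: 0% = DMSO wells with 35 nM protein and 100% = DMSO wells with 750 nM protein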
NR2E3 ag-2 = agonists of human NR2E3 nuclear receptor | CHO-S Gal4-NCOR/VP16-NR2E3 two-hybrid, luciferase | 360,000 tested, 0.35% active | inhibition of corepressor binding, % at 3.98 µM | Q9Y5X4;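 active means inhibition above the mean of all tested compounds plus 3 SD, cut at about 70% in these data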;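 further: 0% = DMSO with NR2E3 transfected cells and 100% = cells lacking NR2E3 construct; higher means lower luciferase signal from less NR2E3 corepressor binding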
Rev-erbA confirm = Rev-erb alpha (human) modulation, hit confirmation. Rev-erb alpha FITC-DNA binding, fluorescence polarization, 90 min. shares compounds with NR1D1 modulator. 3,000 tested, 61% active. activation, % at 25 µM;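 active means activation at or above a set limit, or at least 3 SD above the negative control mean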;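 further: 0% = 35 nM protein with DMSO and 100% = 750 nM protein high control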
RORg DNA counter = counter-screen for Rev-erb alpha modulators: RORgamma DNA binding | shares compounds with NR1D1 modulator | purified RORgamma protein-FITC-DNA binding, fluorescence polarization | IC50, µM | 910 tested, 8% active | AID 1259320;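 active means Compounds whose fitted half-maximal concentration for disrupting protein-DNA binding is below 10 micromolar; the record names Rev-erb in its text, so the target is in doubt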
Numbers without * were called inactive.

For CCCCCn1c(SCC(=O)c2ccccc2)nc2cc(C(=O)NCC3CCCO3)ccc2c1=O (stereo not given) the results were PG9 Ab binder -1, NR1D1 modulator 69*, NR2E3 ag-2 -15 and Rev-erbA confirm 25*.
Screening O=C(Oc1coc(CSc2ncccn2)cc1=O)c1ccc([N+](=O)[O-])cc1 returned NR1D1 modulator 1.
For C#CCNC(=O)C[C@H]1C[C@@]2(C(=O)OC)C(=C[C@H](COCc3ccccc3)O[C@@H]2C)N(Cc2cccc3ccccc23)C1=O the results were NR1D1 modulator 4.
For Cc1nn(CCC(=O)NNC(=O)Nc2ccc(Cl)cc2)c(C)c1[N+](=O)[O-] the results were NR1D1 modulator 2.
Cc1cccc(Cl)c1NC(=O)N(C)c1ccccc1 was read as PG9 Ab binder 3, NR1D1 modulator 16* and Rev-erbA confirm 1.
Screening O=C(Nc1cccc(-c2nc3ncccc3o2)c1)c1sc2cc(Cl)ccc2c1Cl returned NR2E3 ag-1 8, PG9 Ab binder -1, NR1D1 modulator 31*, NR2E3 ag-2 -30 and Rev-erbA confirm 17*.
For COc1ccc2cc(C(=O)NC3CCCCC3)c(=O)oc2c1 the results were PG9 Ab binder -2, NR1D1 modulator 42*, NR2E3 ag-2 -15 and Rev-erbA confirm 19*.
For Brc1ccc(-c2nc3ccc(Br)cn3c2Cc2ccccc2)cc1 the results were PG9 Ab binder 7, NR1D1 modulator 26*, NR2E3 ag-2 -86 and Rev-erbA confirm 16*.
For C=CCN(C(=O)[C@@H](C1CC1)[C@@H](O)c1ccc2ccccc2c1)c1ccccc1 the results were NR1D1 modulator 4.
Screening CCn1c(/C=C/c2c(C)[nH]c3ccccc23)nc2ccccc2c1=O returned NR2E3 ag-1 1, PG9 Ab binder -1, NR1D1 modulator 59*, NR2E3 ag-2 2 and Rev-erbA confirm 29*.
Screening COc1cc(C(=O)NCc2cccnc2)ccc1OCC(=O)Nc1cccc(C(F)(F)F)c1 returned NR2E3 ag-1 5, PG9 Ab binder 0, NR1D1 modulator 18*, NR2E3 ag-2 8 and Rev-erbA confirm 7.
`O=C(COc1ncnc2c(Cl)cc(Cl)cc12)NC1CCCCCC1` gave NR2E3 ag-1 -4, PG9 Ab binder -1, NR1D1 modulator 30*, NR2E3 ag-2 -17, Rev-erbA confirm 32* and RORg DNA counter 1.3*.
Screening COc1ccccc1CNc1nc2cc(-c3ccccc3C)sc2c(=O)n1C returned PG9 Ab binder 1, NR1D1 modulator 2 and NR2E3 ag-2 3.
Screening COc1ccc(-n2c(SCC(=O)Nc3ccc4c(c3)OCO4)nc3ccccc3c2=O)cc1 returned NR2E3 ag-1 3, PG9 Ab binder -3, NR1D1 modulator 2 and NR2E3 ag-2 -3.
COc1ccc(C(C)(C)C)cc1NC(=O)COC(=O)c1cc(SC)ccc1Cl was read as NR2E3 ag-1 -3, PG9 Ab binder -2, NR1D1 modulator -3 and NR2E3 ag-2 -25.
For O=c1c2cc3c(cc2[nH]c(=S)n1C1CCN(Cc2ccccc2)CC1)OCO3 the results were NR2E3 ag-1 1, PG9 Ab binder 0, NR1D1 modulator 15*, NR2E3 ag-2 -6 and Rev-erbA confirm 6.
Cc1onc(-c2c(F)cccc2Cl)c1C(=O)Nc1sc2c(c1C#N)CCC(C(C)(C)C)C2 (stereo not given) was read as NR2E3 ag-1 2, PG9 Ab binder -2, NR1D1 modulator 27*, NR2E3 ag-2 12 and Rev-erbA confirm 20*.
Brc1ccc(Sc2cnc3ccccc3n2)cc1 was read as NR2E3 ag-1 5, PG9 Ab binder 7, NR1D1 modulator 49*, NR2E3 ag-2 -45, Rev-erbA confirm 35* and RORg DNA counter >40.
Screening CCOC(=O)C1=C(C#N)C(C(=O)OCC)c2ncccc21 (stereo not given) returned PG9 Ab binder 2, NR1D1 modulator 34*, NR2E3 ag-2 5 and Rev-erbA confirm 22*.
Screening Brc1ccc(Cn2nnc(-c3ccc(N4CCOCC4)cc3)n2)cc1 returned NR1D1 modulator 4.
For O=C(NCc1ccccn1)C1CCC(CNS(=O)(=O)c2cccc3nsnc23)CC1 (stereo not given) the results were NR2E3 ag-1 -3, PG9 Ab binder 1, NR1D1 modulator 1 and NR2E3 ag-2 -8.
Screening CC(=O)c1cc2c(cc1NC(=O)c1ccc(C)cc1)OCCO2 returned NR2E3 ag-1 2, PG9 Ab binder 8, NR1D1 modulator 28*, NR2E3 ag-2 -28 and Rev-erbA confirm 3.
`Cc1cc(C)c2cc(C#N)c(SCC(=O)Nc3cc(C)on3)nc2c1` gave NR2E3 ag-1 -4, PG9 Ab binder 2, NR1D1 modulator 105*, NR2E3 ag-2 12, Rev-erbA confirm 49* and RORg DNA counter >40.
For Cc1nc(SCc2nc3c(C)cccc3[nH]2)c2oc3ccccc3c2n1 the results were PG9 Ab binder -2, NR1D1 modulator 7 and NR2E3 ag-2 33.
Screening COc1ccc(C2=NN(C(=O)COc3ncnc4ccccc34)C(c3ccco3)C2)cc1 (stereo not given) returned NR2E3 ag-1 1, PG9 Ab binder -1, NR1D1 modulator 31*, NR2E3 ag-2 27 and Rev-erbA confirm 6.
For Cc1cc(-c2ccccc2)n2ncc(-c3ccccc3)c2n1 the results were NR2E3 ag-1 0, PG9 Ab binder -3, NR1D1 modulator 1 and NR2E3 ag-2 -43.
CCOC(=O)c1sc(NC(=O)CCc2ccc(OC)cc2)nc1C was read as NR2E3 ag-1 -4, PG9 Ab binder -1, NR1D1 modulator 27*, NR2E3 ag-2 -7 and Rev-erbA confirm 13.
For Cc1cc(Nc2ccc(Cl)cc2)nc(NCc2ccccc2)n1 the results were NR2E3 ag-1 2, PG9 Ab binder 2, NR1D1 modulator 8 and NR2E3 ag-2 0.
`N#C/C(=C/C1=C(N2CCOCC2)C(=C/c2ccc(Cl)cc2)/CC1)C(=O)Nc1ccccc1F` gave PG9 Ab binder -1, NR1D1 modulator 27*, NR2E3 ag-2 8 and Rev-erbA confirm 5.
For COc1ccccc1NC(=O)c1sc2ncn(Cc3ccc(C)cc3)c(=O)c2c1C the results were NR2E3 ag-1 5, PG9 Ab binder 1, NR1D1 modulator 46*, NR2E3 ag-2 -14 and Rev-erbA confirm 14.
Screening COc1ccc(-n2nc(C(=O)NCC(=O)Nc3cccc(Cl)c3)c3ccccc3c2=O)cc1 returned NR2E3 ag-1 1, PG9 Ab binder 1, NR1D1 modulator 82*, NR2E3 ag-2 19, Rev-erbA confirm 39* and RORg DNA counter >40.
`COc1ccc(NC(=O)CSc2nc3ccccc3c(=O)n2-c2ccc3c(c2)OCO3)c(OC)c1` gave NR2E3 ag-1 -7, PG9 Ab binder -1, NR1D1 modulator 84*, NR2E3 ag-2 -5, Rev-erbA confirm 127* and RORg DNA counter >40.
Screening Fc1cccc2sc(Nc3nc4cc5c(cc4s3)OCO5)nc12 returned NR2E3 ag-1 2, PG9 Ab binder 0, NR1D1 modulator 19 and NR2E3 ag-2 -190.
COc1cccc(CNC(=O)CCCN2C(=O)COc3ccc(C)cc32)c1OC was read as NR1D1 modulator 7.

Screens: PubChem BioAssay, several laboratories
